Measurements: ChEMBL document CHEMBL1144562, “Synthesis of a new class of 2-anilino substituted nicotinyl arylsulfonylhydrazides as potential anticancer and antibacterial agents” (2007)
Values after ≈ are worked out from the molar mass of the structure shown.

Legend:
Assay type in all cases: functional
SR = test: Antitumor activity against SR cells; conditions: Homo sapiens
How it was run: (§1)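 Tested in the NCI 60-human-tumour-cell-line panel at five concentrations, in 10-fold dilutions from 10^-4 to 10^-8 M. Three parameters were taken from the dose-response data, each as log10 of the molar concentration: GI50 (50% net growth inhibition), TGI (total growth inhibition) and LC50 (50% net cell death).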

A549 = test: Antitumor activity against A549 cells; conditions: Homo sapiens
[1] = Antitumor activity against MALME 3M cells; conditions: Homo sapiens
M14 = test: Antitumor activity against M14 cells; conditions: Homo sapiens
SK-MEL-28 = test: Antitumor activity against SK-MEL-28 cells; conditions: Homo sapiens
SK-MEL-5 = test: Antitumor activity against SK-MEL-5 cells; conditions: Homo sapiens; how it was run: as §1
UACC-257 = test: Antitumor activity against UACC257 cells; conditions: Homo sapiens; how it was run: as §1
UACC-62 = test: Antitumor activity against UACC62 cells; conditions: Homo sapiens; how it was run: as §1
OVCAR-3 = test: Antitumor activity against OVCAR-3 cells; conditions: Homo sapiens
OVCAR-4 = test: Antitumor activity against OVCAR4 cells; conditions: Homo sapiens
OVCAR-8 = test: Antitumor activity against OVCAR8 cells; conditions: Homo sapiens
A498 = test: Antitumor activity against A498 cells; conditions: Homo sapiens
ACHN = test: Antitumor activity against ACHN cells; conditions: Homo sapiens
CAKI-1 = test: Antitumor activity against CAKI1 cells; conditions: Homo sapiens
SN12C = test: Antitumor activity against SN12C cells; conditions: Homo sapiens; how it was run: as §1
TK-10 = test: Antitumor activity against TK10 cells; conditions: Homo sapiens; how it was run: as §1
PC-3 = test: Antitumor activity against PC3 cells; conditions: Homo sapiens
DU-145 = test: Antitumor activity against DU145 cells; conditions: Homo sapiens
MCF7 = test: Antitumor activity against MCF7 cells; conditions: Homo sapiens
MDA-MB-231 = test: Antitumor activity against MDA-MB-231 cells; conditions: Homo sapiens
MDA-MB-435 = test: Antitumor activity against MDA-MB-435 cells; conditions: Homo sapiens
BT-549 = test: Antitumor activity against BT549 cells; conditions: Homo sapiens
T47D = test: Antitumor activity against T47D cells; conditions: Homo sapiens; how it was run: as §1
Escherichia coli = test: Antibacterial activity against Escherichia coli MTCC 448 after 18 hrs; conditions: MTCC 448, 18 h
How it was run: (§2)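 Disc diffusion (Kirby–Bauer) on Mueller-Hinton agar inoculated with fresh bacteria at 1-5 × 10^4 cfu mL-1. Compounds were dissolved in DMF at a range of concentrations, and discs were placed in triplicate. Plates were incubated at 30 °C for 18 h. MIC was taken as the lowest concentration giving no visible bacterial growth on the plate.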

Pseudomonas aeruginosa = test: Antibacterial activity against Pseudomonas aeruginosa MTCC 424 after 18 hrs; conditions: MTCC 424, 18 h; how it was run: as §2
[2] = tested on: Staphylococcus epidermidis; test: Antibacterial activity against Staphylococcus epidermidis MTCC 435 after 18 hrs; conditions: MTCC 435, 18 h; how it was run: as §2
Bacillus subtilis = test: Antibacterial activity against Bacillus subtilis MTCC 441 after 18 hrs; conditions: MTCC 441, 18 h; how it was run: as §2
CCRF-CEM = test: Antitumor activity against CCRF-CEM cells; conditions: Homo sapiens
K562 = test: Antitumor activity against K562 cells; conditions: Homo sapiens
HOP-62 = test: Antitumor activity against HOP62 cells; conditions: Homo sapiens
HOP-92 = test: Antitumor activity against HOP92 cells; conditions: Homo sapiens
[3] = Antitumor activity against NCI-H322 cells; conditions: Homo sapiens
NCI-H460 = test: Antitumor activity against NCI-H460 cells; conditions: Homo sapiens
HCC 2998 = test: Antitumor activity against HCC2998 cells; conditions: Homo sapiens
HCT-116 = test: Antitumor activity against HCT116 cells; conditions: Homo sapiens
KM12 = test: Antitumor activity against KM12 cells; conditions: Homo sapiens
SW-620 = test: Antitumor activity against SW620 cells; conditions: Homo sapiens; how it was run: as §1
SF-268 = test: Antitumor activity against SF268 cells; conditions: Homo sapiens
SF-539 = test: Antitumor activity against SF539 cells; conditions: Homo sapiens
SNB-19 = test: Antitumor activity against SNB19 cells; conditions: Homo sapiens; how it was run: as §1
SNB-75 = test: Antitumor activity against SNB75 cells; conditions: Homo sapiens; how it was run: as §1
U-251 = test: Antitumor activity against U251 cells; conditions: Homo sapiens; how it was run: as §1
[4] = read-out: Log LC50 (the source's name) (converted)

In the case of `CC(=O)Nc1ccc(S(=O)(=O)NNC(=O)c2cccnc2Nc2ccc(Cl)cc2)cc1`, the GI50 (SR) is reported as 6.31 µM, the LC50 (SR) is reported as > 100 µM and the TGI (SR; read-out: Log TGI (converted)) is reported as > 100 µM. The GI50 (A549) was 32.4 µM, the LC50 (A549) was > 100 µM and the TGI (A549; read-out: Log TGI (converted)) was > 100 µM. For the same compound, the GI50 [1] was > 100 µM, the CC50 [1, 4] was > 100 µM and the TGI ([1]; read-out: Log TGI (converted)) was > 100 µM. The GI50 (M14) was 11.5 µM, the LC50 (M14) was > 100 µM and the TGI (M14; read-out: Log TGI (converted)) was > 100 µM. For the same compound, the GI50 (SK-MEL-28) was 23.4 µM, the LC50 (SK-MEL-28) was > 100 µM and the TGI (SK-MEL-28; read-out: Log TGI (converted)) was > 100 µM. The GI50 (SK-MEL-5) was 5.62 µM, the LC50 (SK-MEL-5) was > 100 µM and the TGI (SK-MEL-5; read-out: Log TGI (converted)) was > 100 µM. For the same compound, the GI50 (UACC-257) was 89.1 µM, the LC50 (UACC-257) was > 100 µM and the TGI (UACC-257; read-out: Log TGI (converted)) was > 100 µM. The GI50 (UACC-62) was 8.91 µM, the LC50 (UACC-62) was > 100 µM and the TGI (UACC-62; read-out: Log TGI (converted)) was > 100 µM. The GI50 (OVCAR-3) was 3.72 µM, the CC50 (OVCAR-3; [4]) was > 100 µM and the TGI (OVCAR-3; read-out: Log TGI (converted)) was > 100 µM. The GI50 (OVCAR-4) was 44.7 µM, the LC50 (lethal concentration, 50%) (OVCAR-4) was > 100 µM and the TGI (OVCAR-4; read-out: Log TGI (converted)) was > 100 µM. The GI50 (OVCAR-8) was 36.3 µM, the CC50 (OVCAR-8; [4]) was > 100 µM and the TGI (OVCAR-8; read-out: Log TGI (converted)) was > 100 µM. The GI50 (A498) was 18.6 µM, the LC50 (A498) was > 100 µM and the TGI (A498; read-out: Log TGI (converted)) was > 100 µM. The GI50 (ACHN) was 52.5 µM, the LC50 (ACHN) was > 100 µM and the TGI (ACHN; read-out: Log TGI (converted)) was 75.9 µM. The GI50 (CAKI-1) was 9.12 µM, the LC50 (CAKI-1) was > 100 µM and the TGI (CAKI-1; read-out: Log TGI (converted)) was > 100 µM. The GI50 (SN12C) was 58.9 µM, the LC50 (SN12C) was > 100 µM and the TGI (SN12C; read-out: Log TGI (converted)) was > 100 µM. For the same compound, the GI50 (TK-10) was 25.1 µM, the LC50 (TK-10) was > 100 µM and the TGI (TK-10; read-out: Log TGI (converted)) was > 100 µM. For the same compound, the GI50 (PC-3) was 29.5 µM, the LC50 (PC-3) was > 100 µM and the TGI (PC-3; read-out: Log TGI (converted)) was > 100 µM. The GI50 (DU-145) was 34.7 µM, the LC50 (DU-145) was > 100 µM and the TGI (DU-145; read-out: Log TGI (converted)) was > 100 µM. The GI50 (MCF7) was 4.37 µM, the LC50 (MCF7) was > 100 µM and the TGI (MCF7; read-out: Log TGI (converted)) was > 100 µM. For the same compound, the GI50 (MDA-MB-231) was 41.7 µM, the LC50 (MDA-MB-231) was > 100 µM and the TGI (MDA-MB-231; read-out: Log TGI (converted)) was > 100 µM. The GI50 (MDA-MB-435) was 3.24 µM, the LC50 (MDA-MB-435) was > 100 µM and the TGI (MDA-MB-435; read-out: Log TGI (converted)) was > 100 µM. The GI50 (BT-549) was 25.1 µM, the LC50 (BT-549) was > 100 µM and the TGI (BT-549; read-out: Log TGI (converted)) was > 100 µM. For the same compound, the GI50 (T47D) was 6.31 µM, the CC50 (T47D; [4]) was > 100 µM and the TGI (T47D; read-out: Log TGI (converted)) was > 100 µM. The MIC (Escherichia coli) was 18 µg/mL (≈ 39.1 µM), the MIC (Pseudomonas aeruginosa) was > 25 µg/mL and the MIC [2] was 22 µg/mL (≈ 47.8 µM). For the same compound, the MIC (Bacillus subtilis) was 17 µg/mL (≈ 37 µM), the LC50 (CCRF-CEM) was > 100 µM and the TGI (CCRF-CEM; read-out: Log TGI (converted)) was > 100 µM. The GI50 (CCRF-CEM; read-out: pGI50 (converted)) was 21.4 µM, the GI50 (K562) was 8.51 µM and the LC50 (K562) was > 100 µM. For the same compound, the TGI (K562; read-out: Log TGI (converted)) was > 100 µM, the GI50 (HOP-62) was > 100 µM and the CC50 (HOP-62; [4]) was > 100 µM. For the same compound, the TGI (HOP-62; read-out: Log TGI (converted)) was > 100 µM, the GI50 (HOP-92) was > 100 µM and the CC50 (HOP-92; [4]) was > 100 µM. The TGI (HOP-92; read-out: Log TGI (converted)) was > 100 µM, the GI50 [3] was > 100 µM and the CC50 [3, 4] was > 100 µM. For the same compound, the TGI ([3]; read-out: Log TGI (converted)) was > 100 µM, the GI50 (NCI-H460) was 4.68 µM and the LC50 (NCI-H460) was > 100 µM. The TGI (NCI-H460; read-out: Log TGI (converted)) was > 100 µM, the GI50 (HCC 2998) was 8.32 µM and the LC50 (HCC 2998) was > 100 µM. For the same compound, the TGI (HCC 2998; read-out: Log TGI (converted)) was > 100 µM, the GI50 (HCT-116) was 7.24 µM and the LC50 (HCT-116) was > 100 µM. The TGI (HCT-116; read-out: Log TGI (converted)) was > 100 µM, the GI50 (KM12) was 4.17 µM and the CC50 (KM12; [4]) was > 100 µM. For the same compound, the TGI (KM12; read-out: Log TGI (converted)) was > 100 µM, the GI50 (SW-620) was 7.59 µM and the CC50 (SW-620; [4]) was > 100 µM. For the same compound, the TGI (SW-620; read-out: Log TGI (converted)) was > 100 µM, the GI50 (SF-268) was 21.9 µM and the LC50 (SF-268) was > 100 µM. For the same compound, the TGI (SF-268; read-out: Log TGI (converted)) was > 100 µM, the GI50 (SF-539) was 15.5 µM and the LC50 (SF-539) was > 100 µM. For the same compound, the TGI (SF-539; read-out: Log TGI (converted)) was 75.9 µM, the GI50 (SNB-19) was 14.1 µM and the CC50 (SNB-19; [4]) was > 100 µM. The TGI (SNB-19; read-out: Log TGI (converted)) was > 100 µM, the GI50 (SNB-75) was 5.5 µM and the CC50 (SNB-75; [4]) was > 100 µM. The TGI (SNB-75; read-out: Log TGI (converted)) was > 100 µM, the GI50 (U-251) was 24 µM and the LC50 (U-251) was > 100 µM. For the same compound, the TGI (U-251; read-out: Log TGI (converted)) was > 100 µM.
